Assay results published in ChEMBL document CHEMBL3745660, “Hit-to-lead optimization of phenylsulfonyl hydrazides for a potent suppressor of PGE2 production: Synthesis, biological activity, and molecular docking study” (Bioorg Med Chem Lett, 2016).

What was measured:
RAW264.7 [1] = assay: Cytotoxicity against mouse RAW264.7 cells assessed as cell viability at 1 to 10 uM after 24 hrs in presence of LPS by MTT assay; type: cell-based; details: raw264.7, 24 h
Summary of the method: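 RAW 264.7 macrophages treated with compounds at 1 or 10 µM in the presence of LPS for 24 h; viability read by MTT assay. Experiments run at least twice.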

RAW264.7 [2] = assay: Suppression of PGE2 production in LPS-induced mouse RAW264.7 cells after 24 hrs by enzyme immunoassay; type: functional, cell-based; details: RAW264.7, 24 h
Summary of the method: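 RAW 264.7 cells stimulated with LPS and treated with compound for 24 h, first screened at 1 or 10 µM. Compounds giving >50% suppression went on to IC50 determination. PGE2 in medium measured by EIA. NS398 at 3 µM served as positive control. Runs done at least twice.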

[3] = target: T1, Prostaglandin E synthase (Homo sapiens) (UniProt O14684); assay: Inhibition of PGES-1 in human A549 cell microsomes using PGH2 as substrate assessed as remaining enzyme activity of interleukin-1beta-stimulated PGE2 production at 10 uM incubated for 15 mins post interleukin-1beta challenge for 72 hrs by RP-HPLC analysis
T1 sequence (whole entry): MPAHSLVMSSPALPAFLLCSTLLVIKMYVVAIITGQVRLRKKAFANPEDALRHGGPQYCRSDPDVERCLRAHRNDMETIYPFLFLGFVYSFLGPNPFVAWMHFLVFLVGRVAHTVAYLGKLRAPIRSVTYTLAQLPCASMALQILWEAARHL
Summary of the method: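 Microsomes from A549 cells stimulated with 2 ng/mL IL-1β for 72 h (pellet after 10,000 × g then 174,000 × g spins), diluted in 0.1 M potassium phosphate pH 7.4 with 2.5 mM glutathione. Compound at 10 µM preincubated 15 min at 4 °C, then 20 µM PGH2 added for 1 min at 4 °C. Stopped with FeCl2/citric acid containing 11β-PGE2 internal standard. PGE2 isolated by solid-phase extraction and quantified by RP-HPLC. Activity given as % of uninhibited control, mean ± S.E.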

Prostaglandin E synthase = target: T2, Prostaglandin E synthase (Homo sapiens, UniProt O14684); assay: Inhibition of PGES-1 in human A549 cell microsomes using PGH2 as substrate assessed as suppression of interleukin-1beta-stimulated PGE2 production incubated for 15 mins post interleukin-1beta challenge for 72 hrs by RP-HPLC analysis
T2 sequence (O14684 whole entry): T1 sequence (whole entry)
Summary of the method: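 Enzyme source was A549 microsomes after 72 h IL-1β (2 ng/mL) stimulation, in 0.1 M potassium phosphate pH 7.4 with 2.5 mM GSH. Compounds preincubated 15 min at 4 °C over a concentration range, then 20 µM PGH2 added for 1 min at 4 °C. Reaction stopped, PGE2 recovered by solid-phase extraction and measured by RP-HPLC against 11β-PGE2.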

[4] = target: T1, Prostaglandin E synthase (Homo sapiens); assay: Potency index, ratio of IC50 for MK-886 to IC50 for test compound for inhibition of PGES-1 in human A549 cell microsomes; type: cell-based
RAW264.7 [5] = assay: Potency index, ratio of IC50 for NS398 to IC50 for test compound for suppression of PGE2 production in LPS-induced mouse RAW264.7 cells; type: functional
RAW264.7 [6] = assay: Suppression of NO production in LPS-induced mouse RAW264.7 cells by Griess assay; type: functional, cell-based
Summary of the method: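 LPS (10 ng/mL)-stimulated RAW 264.7 cells co-incubated with compound at 0.1–10 nM. Nitrite in supernatant read with Griess reagent. Means ± SD of three samples; ANOVA with Dunnett's test.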

IC50 (RAW264.7 [2]) | Activity [3] | IC50 (Prostaglandin E synthase) | Ratio IC50 [4] | IC50 (RAW264.7 [6]) | Structure (SMILES) | Cytotoxic concentration (RAW264.7 [1]) | Ratio IC50 (RAW264.7 [5])
134 nM |  |  |  |  | CCCc1ccc(S(=O)(=O)N(Nc2ccccc2)C(=O)Oc2ccc(Oc3ccccc3)cc2)cc1 | > 1 µM | 
34.1 nM | 55.7% | > 10000 nM |  |  | COc1ccccc1OC(=O)N(Nc1ccccc1)S(=O)(=O)c1ccc(C)cc1 | > 10 µM | 
56.9 nM | 79.9% | > 10000 nM |  |  | CC(C)(C)c1ccc(S(=O)(=O)N(Nc2ccccc2)C(=O)Oc2ccc(OCc3ccccc3)cc2)cc1 | > 1 µM | 
20.5 nM | 62.5% | > 10000 nM |  |  | CCOc1ccc(OC(=O)N(Nc2ccccc2)S(=O)(=O)c2ccc(OC)cc2)cc1 | > 10 µM | 
1010 nM | 41.3% | 6100 nM |  |  | Cc1ccc(OC(=O)N(Nc2ccccc2)S(=O)(=O)c2ccc(C)cc2)cc1 | > 10 µM | 
490 nM |  |  |  |  | COc1ccc(OC(=O)N(Nc2ccccc2)S(=O)(=O)c2ccc(OC)cc2)cc1 | > 10 µM | 
17.1 nM | 37.1% | 6600 nM |  |  | COc1ccc(S(=O)(=O)N(Nc2ccccc2)C(=O)Oc2ccc(Oc3ccccc3)cc2)cc1 | > 10 µM | 
584 nM |  |  |  |  | COc1ccc(OC(=O)N(Nc2ccccc2)S(=O)(=O)c2ccccc2)cc1 | > 10 µM | 
4430 nM |  |  |  |  | COc1ccc(S(=O)(=O)N(Nc2ccccc2)C(=O)Oc2ccccc2)cc1 | > 10 µM | 
177 nM |  |  |  |  | Cc1cc(C)c(S(=O)(=O)N(Nc2ccccc2)C(=O)Oc2ccc(Oc3ccccc3)cc2)c(C)c1 | > 1 µM | 
81.5 nM |  |  |  |  | Cc1cc(C)c(S(=O)(=O)N(Nc2ccccc2)C(=O)Oc2ccc(OCc3ccccc3)cc2)c(C)c1 | > 1 µM | 
 | 63.6% | > 10000 nM |  |  | O=C(Oc1ccccc1)N(Nc1ccccc1)S(=O)(=O)c1ccccc1 |  | 
32.6 nM | 81.2% | > 10000 nM |  |  | Cc1ccc(S(=O)(=O)N(Nc2ccccc2)C(=O)Oc2ccc(OCc3ccccc3)cc2)cc1 | >= 10 uM | 
4.5 nM | 18.5% | 70 nM | 30 | 6.9 nM | COc1ccc(S(=O)(=O)N(Nc2ccccc2)C(=O)Oc2ccc3c(c2)CCC3)cc1 | > 10 µM | 1.5
5720 nM |  |  |  |  | Cc1ccc(S(=O)(=O)N(Nc2ccccc2)C(=O)Oc2ccccc2)cc1 | > 10 µM | 
1020 nM |  |  |  |  | Cc1ccc(OC(=O)N(Nc2ccccc2)S(=O)(=O)c2ccccc2)cc1 | > 10 µM | 
50 nM | 62.6% | > 10000 nM |  |  | COc1ccc(S(=O)(=O)N(Nc2ccccc2)C(=O)Oc2ccc(OCc3ccccc3)cc2)cc1 | >= 10 uM | 
165 nM |  |  |  |  | COc1ccc(S(=O)(=O)N(Nc2ccccc2)C(=O)Oc2ccccc2OC)cc1 | > 10 µM | 
 | 16.3% |  |  |  | CC(C)c1ccc2c(c1)c(SC(C)(C)C)c(CC(C)(C)C(=O)O)n2Cc1ccc(Cl)cc1 |  | 
28.5 nM | 63.6% | > 10000 nM |  |  | CCc1ccc(OC(=O)N(Nc2ccccc2)S(=O)(=O)c2ccc(OC)cc2)cc1 | > 10 µM | 

Structure (SMILES) | IC50 (RAW264.7 [2]) | Activity [3] | IC50 (Prostaglandin E synthase) | Ratio IC50 [4] | IC50 (RAW264.7 [6]) | Cytotoxic concentration (RAW264.7 [1]) | Ratio IC50 (RAW264.7 [5])
O=C(Oc1ccc(OCc2ccccc2)cc1)N(Nc1ccccc1)S(=O)(=O)c1ccc(-c2ccccc2)cc1 | 93 nM |  |  |  |  | > 1 µM | 
O=C(Oc1ccc(Oc2ccccc2)cc1)N(Nc1ccccc1)S(=O)(=O)c1ccc(-c2ccccc2)cc1 | 161 nM |  |  |  |  | > 1 µM | 
